Laboratory results published in ChEMBL document CHEMBL5344453, “Selective Recognition of c-KIT 1 G-Quadruplex by Structural Tuning of Heteroaromatic Scaffolds and Side Chains” (ACS Med Chem Lett, 2024).

Columns and labels:
[1] = test system: Quadruplex DNA; assay: Stabilization of G-quadruplex c-KIT1 5-FAM-GGGAGGGCGCTGGGAGGAGGG-TAMRA-3 (unknown origin) assessed as change in melting temperature at 1 uM incubated for 1 hr in dark condition by FRET-based melting assay; format: nucleic-acid assay
How it was run: (§1)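 FRET melting of dual-fluorophore-tagged oligonucleotides (200 nM) in 60 mM potassium cacodylate buffer, pH 7.4, with ligand at 1 μM; ΔTm taken against the ligand-free oligonucleotide Tm as control.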

[2] = test system: Quadruplex DNA; assay: Stabilization of G-quadruplex c-MYC 5-FAM-TGGGGAGGGTGGGGAGGGTGGGGAAGG-TAMRA- 3 (unknown origin) assessed as change in melting temperature at 1 uM incubated for 1 hr in dark condition by FRET-based melting assay; format: nucleic-acid assay; how it was run: as §1
[3] = test system: Quadruplex DNA; assay: Stabilization of G-quadruplex BCL2 5-FAM-AGGGGCGGGCGCGGGAGGAAGGGGGCGGGAGCGGGGCTG-TAMRA-3 (unknown origin) assessed as change in melting temperature at 1 uM incubated for 1 hr in dark condition by FRET-based melting assay; format: nucleic-acid assay; how it was run: as §1
[4] = test system: Quadruplex DNA; assay: Stabilization of calf thymus […] ds DNA 5-FAM-CAATCGGATCGAATTCGATCCGATTG-TAMRA-3 assessed as change in melting temperature at 1 uM incubated for 1 hr in dark condition by FRET-based melting assay; format: nucleic-acid assay; details: Bos taurus; how it was run: as §1
[5] = test system: Quadruplex DNA; assay: Stabilization of 5-FAM/3-TAMRA labelled G-quadruplex c-KIT1 5-FAM-GGGAGGGCGCTGGGAGGAGGG-TAMRA-3 (unknown origin) assessed as change in melting temperature incubated for 1 hr in dark condition by FRET-based melting assay; format: nucleic-acid assay; details: dose 1-10 µM
How it was run: (§2)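 FRET melting of dual-fluorophore (FAM/TAMRA) tagged G-quadruplex (200 nM) in 60 mM potassium cacodylate, pH 7.4. The screen used 1 μM ligand; dose series used 1, 3, 5, 7 and 10 μM. ΔTm was taken against the Tm of the same oligonucleotide without ligand.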

[6] = test system: Quadruplex DNA; assay: Stabilization of G-quadruplex c-KIT1 5-FAM-GGGAGGGCGCTGGGAGGAGGG-TAMRA-3 (unknown origin) assessed as change in melting temperature at 5 uM incubated for 1 hr in dark condition by FRET-based melting assay; format: nucleic-acid assay; how it was run: as §2
[7] = test system: Quadruplex DNA; assay: Stabilization of G-quadruplex c-KIT1 5-FAM-GGGAGGGCGCTGGGAGGAGGG-TAMRA-3 (unknown origin) assessed as change in melting temperature at 7 uM incubated for 1 hr in dark condition by FRET-based melting assay; format: nucleic-acid assay; how it was run: as §2
[8] = test system: Quadruplex DNA; assay: Stabilization of G-quadruplex VEGF 5-FAM-CGGGGCGGGCCGGGGGCGGGGT-TAMRA-3 (unknown origin) assessed as change in melting temperature at 10 uM incubated for 1 hr in dark condition by FRET-based melting assay; format: nucleic-acid assay; how it was run: as §2
[9] = test system: Quadruplex DNA; assay: Stabilization of G-quadruplex h-TELO 5-FAM-TTGGGTTAGGGTTAGGGTTAGGGA-TAMRA-3 (unknown origin) assessed as change in melting temperature at 10 uM incubated for 1 hr in dark condition by FRET-based melting assay; format: nucleic-acid assay; how it was run: as §2
[10] = test system: Quadruplex DNA; assay: Binding affinity to excessive G-quadruplex VEGF 5-FAM-CGGGGCGGGCCGGGGGCGGGGT-TAMRA-3 (unknown origin) assessed as fold increase in fluorescence intensity at 1 uM incubated for 1 hr in dark condition by fluorescence spectroscopy assay; format: nucleic-acid assay
How it was run: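 Fluorimetric titration in 100 mM Tris-KCl buffer, pH 7.4. Ligand fixed at 1.0 μM and titrated with increasing concentrations of each G-quadruplex until fluorescence saturation. The fold increase in ligand fluorescence intensity was read, and Kd was derived from the titration plot.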

[11] = target: Quadruplex DNA; assay: Binding affinity to G-quadruplex c-MYC 5-FAM-TGGGGAGGGTGGGGAGGGTGGGGAAGG-TAMRA-3 (unknown origin) assessed as dissociation constant by measuring thermogram by isothermal titration calorimetry (ITC) assay; format: nucleic-acid assay
How it was run: (§3)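 ITC of ligand binding to folded G4 in 100 mM Tris-KCl buffer, pH 7.4. Kd and stoichiometry were obtained from the isothermal heat curve and binding isotherm.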

[12] = target: Quadruplex DNA; assay: Binding affinity to G-quadruplex BCL-2 5-FAM-AGGGGCGGGCGCGGGAGGAAGGGGGCGGGAGCGGGGCTG-TAMRA-3 (unknown origin) assessed as dissociation constant by measuring thermogram by isothermal titration calorimetry (ITC) assay; format: nucleic-acid assay; how it was run: as §3
[13] = target: Quadruplex DNA; assay: Binding affinity to G-quadruplex VEGF 5-FAM-CGGGGCGGGCCGGGGGCGGGGT-TAMRA-3 (unknown origin) assessed as dissociation constant by measuring thermogram by isothermal titration calorimetry (ITC) assay; format: nucleic-acid assay; how it was run: as §3
[14] = Cytotoxicity against HEK293 cells assessed as cell viability measured after 24 hrs by XTT formazan assay; format: toxicity, cell-based; details: human
[15] = Induction of cell permeation in human c-KIT-positive K562 cell membrane assessed as fold increase in (G- quadruplex/antibody complex) BG4 foci at 3 uM measured after 24 hrs by immunofluorescence assay; format: functional
How it was run: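 K562 cells were treated with ligand (3 or 5.5 μM) and immunostained with G4-specific antibody BG4. Nuclear BG4 foci were counted by confocal microscopy and expressed relative to untreated cells.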

[16] = test system: K562; assay: Attenuation of proto-oncogene expression in human c-KIT-positive K562 cells assessed as reduction in BCL-2 oncogene expression at 3 uM measured after 24 hrs by qRT-PCR analysis relative to control; format: functional
How it was run: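 K562 cells treated 24 h at two doses per ligand (3 and 6 μM, 5.5 and 11 μM; positive control 2 and 4 μM). c-KIT, c-MYC and BCL-2 mRNA measured by qRT-PCR and normalized to housekeeping gene 18s, relative to untreated control.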

[17] = Reduction of c-KIT oncogene expression in human K562 cells transfected with c-KIT plasmid construct assessed as reduction in luciferase expression at 3 uM measured after 36 hrs by luciferase reporter assay; format: functional
How it was run: (§4)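 K562 cells were transfected with luciferase plasmids carrying the c-KIT, c-MYC or BCL-2 promoter G4. They were then treated with ligand (3 and 6 μM or 5.5 and 11 μM), and relative luciferase expression was measured.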

[18] = Reduction of BCL-2 oncogene expression in human K562 cells transfected with BCL-2 plasmid construct assessed as reduction in luciferase expression at 3 uM measured after 36 hrs by luciferase reporter assay; format: functional; how it was run: as §4
[19] = Reduction of BCL-2 oncogene expression in human K562 cells transfected with BCL-2 plasmid construct assessed as reduction in luciferase expression at 6 uM measured after 36 hrs by luciferase reporter assay; format: functional; how it was run: as §4
[20] = Reduction of c-KIT protein expression in human K562 cells at 6 uM measured after 24 hrs by Western blotting analysis relative to control; format: functional
How it was run: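 K562 cells were treated with ligand (3 and 6 μM or 5.5 and 11 μM). c-KIT protein was measured by Western blot with GAPDH as the housekeeping reference, relative to control.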

[21] = test system: K562; assay: Induction of apoptosis in human K562 cells assessed as cell death at 3 uM incubated for 24 hrs by FITC-Annexin V and PI based flow cytometry relative to control; format: functional
How it was run: (§5)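 K562 cells after ligand treatment dual-stained with annexin V and propidium iodide. Apoptotic cell populations (early and late) scored by flow cytometry dot plot analysis.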

[22] = test system: K562; assay: Induction of apoptosis in human K562 cells assessed as cell death at 6 uM incubated for 24 hrs by FITC-Annexin V and PI analysis relative to control; format: functional; how it was run: as §5

CN(C)CCCNC(=O)c1ccc(-n2cc(-c3ccc4[nH]c5ccccc5c4c3)nn2)cc1
ΔTm [1]: 20.1 °C | ΔTm [2]: 3.2 °C | ΔTm [3]: 2.2 °C | ΔTm [4]: 0.7 °C | Activity [5]: Dose-Dependent Effect | ΔTm [6]: 25.5 °C | ΔTm [7]: 26.5 °C | ΔTm [8]: 11.2 °C | ΔTm [9]: 20.3 °C | fold change (FC) [10]: 2.1 | Kd [11]: 6.2 µM | Kd [12]: 10.8 µM | Kd [13]: 15.9 µM | IC50 at 24 h [14]: > 50 µM | fold change (FC) [15]: 5.4 | inhibition at 3 µM [16]: 29% | inhibition at 3 µM [17]: 22% | inhibition at 3 µM [18]: 7.8% | inhibition at 6 µM [19]: 15.8% | inhibition at 6 µM [20]: 65.5% | Activity [21]: 35% | Activity [22]: 63%
